# From ChEMBL document CHEMBL1123837, “1-Amino-substituted 4-methyl-5H-pyrido[3',4':4,5]pyrrolo[3,2-c]pyridines: a new class of antineoplastic agents” (J Med Chem, 1987)
# Active and inactive are the calls of the source. No cut-off for these calls is given here.
# Experiments:
# [1] = test system: Calf thymus DNA; assay: Binding affinity for DNA by ethidium bromide displacement assay; format: nucleic-acid assay; details: Bos taurus
# How it was run: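 Competitive ethidium bromide displacement with calf thymus DNA at 10 µg/mL in 20 mM Na phosphate buffer, 0.1 M NaCl, 1 mM EDTA, pH 7.4. The apparent DNA affinity constant is given in 10^6 M^-1 ± standard deviation, from 6 values across two independent experiments.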
# [2] = test system: Mus musculus; assay: In vivo antitumor activity was determined against P388 leukemia cells expressed as treated/control at the dose of 10 mg/kg; format: functional
# How it was run: (§1)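 Following NCI protocols, 10^6 viable P388 leukemia cells were inoculated ip on day 0 into male or female CDF1 hybrid mice, 10 per test group. Compounds in distilled water were given ip (0.1 mL/10 g body weight) at various doses on days 1–5. T/C = median survival day of treated / median survival day of negative controls × 100.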
# [3] = test system: Mus musculus; assay: In vivo antitumor activity was determined against P388 leukemia cells expressed as treated/control at the dose of 20 mg/kg; format: functional; how it was run: as §1
# [4] = test system: Mus musculus; assay: In vivo antitumor activity was determined against P388 leukemia cells expressed as treated/control at the dose of 40 mg/kg; format: functional; how it was run: as §1
# [5] = test system: Mus musculus; assay: In vivo antitumor activity was determined against P388 leukemia cells expressed as treated/control at the dose of 5 mg/kg; format: functional; how it was run: as §1
# [6] = test system: L1210; assay: (§2) In vitro cytotoxicity against L1210 cells was determined after 48 hours of incubation; format: functional, Mus musculus; details: Mus musculus, L1210, 48 h; read-out: ID50 (the source's name)
# How it was run: (§3)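 Exponentially growing L1210 cells were cultured in RPMI 1640 with 2 mM glutamine, penicillin/streptomycin and 10% fetal calf serum, under 5% CO2 at 37 °C. Drugs dissolved in distilled water were added to cells at 0.8 × 10^5 cells/mL for 48 h, then cells were counted. ID50 was estimated by regression of dose-response data, as the mean of two values from two independent experiments.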
# [7] = test system: Mus musculus; assay: In vivo antitumor activity was determined against P388 leukemia cells expressed as treated/control at the dose of 80 mg/kg;T = toxic at this dose; format: organism-based; design: dose 80 mg/kg; how it was run: as §1
# [8] = test system: Mus musculus; assay: In vivo antitumor activity was determined against P388 leukemia cells expressed as treated/control at the dose of (2.5-40)mg/kg; IA = Inactive; format: functional, organism-based; how it was run: as §1
# [9] = test system: Mus musculus; assay: In vivo antitumor activity was evaluated on L1210 leukemia model and percent of treated/control of tumor cells was determined at 20 mg/kg dosage concentration; format: functional
# How it was run: (§4)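 L1210 leukemia, 10^5 viable cells inoculated ip on day 0 into CDF1 hybrid male or female mice, 10 mice per group. Compounds were given ip in distilled water (0.1 mL/10 g body weight) on days 1-5. Vehicle controls were treated the same way. NCI protocols were followed. T/C = median survival day of treated mice / median survival day of vehicle controls × 100.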
# [10] = test system: Mus musculus; assay: In vivo antitumor activity was determined against P388 leukemia cells expressed as number of animals survived; format: functional
# How it was run: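 P388 leukemia, 10^6 viable cells inoculated ip on day 0 into CDF1 hybrid male or female mice, 10 mice per group. Compounds were given ip in distilled water (0.1 mL/10 g body weight) at various doses on days 1-5. Vehicle controls were treated the same way. NCI protocols were followed.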
# [11] = test system: Mus musculus; assay: In vivo antitumor activity was evaluated on L1210 leukemia model and number of survivors (animals) was determined at 20 mg/kg dosage concentration; format: functional; how it was run: as §4
# [12] = test system: Mus musculus; assay: In vivo antitumor activity was evaluated on L1210 leukemia model and median survival day was determined at 20 mg/kg dosage concentration; format: functional; how it was run: as §4
# [13] = test system: Mus musculus; assay: In vivo antitumor activity was evaluated on L1210 leukemia model and weight change in tumors was determined at 20 mg/kg dosage concentration; format: functional
# [14] = test system: Mus musculus; assay: In vivo antitumor activity was determined against P388 leukemia cells expressed as treated/control at the dose of 50 mg/kg;T = toxic at this dose; format: organism-based; design: dose 50 mg/kg; how it was run: as §1
# [15] = test system: Mus musculus; assay: In vivo antitumor activity was determined against P388 leukemia cells expressed as treated/control at the dose of (5-20)mg/kg; IA = Inactive; format: functional, organism-based; how it was run: as §1
# [16] = as §2; format: cell-based; details: mouse, read-out: ID50; how it was run: as §3
# [17] = test system: Mus musculus; assay: In vivo antitumor activity was determined against P388 leukemia cells expressed as treated/control at the dose of 60 mg/kg; T = toxic at this dose; format: organism-based; design: dose 60 mg/kg; how it was run: as §1
# [18] = test system: Mus musculus; assay: In vivo antitumor activity was determined against P388 leukemia cells expressed as treated/control at the dosage of (0.3-40)mg/kg; IA= inactive; format: functional, organism-based; how it was run: as §1
# [19] = test system: Mus musculus; assay: In vivo antitumor activity was determined against P388 leukemia cells expressed as treated/control at the dose of 50 mg/kg; format: functional; how it was run: as §1
# [20] = test system: Mus musculus; assay: In vivo antitumor activity was evaluated on L1210 leukemia model and percent of treated/control of tumor cells was determined at 1.25 mg/kg dosage concentration; format: functional
# How it was run: (§5)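 Following NCI protocols, 10^5 viable L1210 leukemia cells were inoculated ip on day 0 into male or female CDF1 hybrid mice, 10 per test group. Compounds in distilled water were dosed ip (0.1 mL/10 g body weight) daily on days 1–5. T/C = median survival day of treated mice / median survival day of negative controls × 100.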
# [21] = test system: Mus musculus; assay: In vivo antitumor activity was evaluated on L1210 leukemia model and percent of treated/control of tumor cells was determined at 10 mg/kg dosage concentration; format: functional; how it was run: as §5
# [22] = test system: Mus musculus; assay: In vivo antitumor activity was evaluated on L1210 leukemia model and percent of treated/control of tumor cells was determined at 2.5 mg/kg dosage concentration.; format: functional; how it was run: as §5
# [23] = test system: Mus musculus; assay: In vivo antitumor activity was evaluated on L1210 leukemia model and percent of treated/control of tumor cells was determined at 40 mg/kg dosage concentration; format: functional; how it was run: as §5
# [24] = test system: Mus musculus; assay: In vivo antitumor activity was evaluated on L1210 leukemia model and percent of treated/control of tumor cells was determined at 50 mg/kg dosage concentration; format: functional; how it was run: as §5
# [25] = test system: Mus musculus; assay: In vivo antitumor activity was evaluated on L1210 leukemia model and percent of treated/control of tumor cells was determined at 5 mg/kg dosage concentration; format: functional; how it was run: as §5
# [26] = test system: Mus musculus; assay: In vivo antitumor activity was evaluated on L1210 leukemia model and number of survivors (animals) was determined at 1.25 mg/kg dosage concentration; number of survivors given as 0/10; format: functional; how it was run: as §4
# [27] = test system: Mus musculus; assay: In vivo antitumor activity was evaluated on L1210 leukemia model and number of survivors (animals) was determined at 10 mg/kg dosage concentration; number of survivors given as 3/10; format: functional; how it was run: as §4
# [28] = test system: Mus musculus; assay: In vivo antitumor activity was evaluated on L1210 leukemia model and number of survivors (animals) was determined at 2.5 mg/kg dosage concentration; number of survivors given as 0/10; format: functional; how it was run: as §4
# [29] = test system: Mus musculus; assay: In vivo antitumor activity was evaluated on L1210 leukemia model and number of survivors (animals) was determined at 20 mg/kg dosage concentration; number of survivors given as 0/10; format: functional; how it was run: as §4
# [30] = test system: Mus musculus; assay: In vivo antitumor activity was evaluated on L1210 leukemia model and number of survivors (animals) was determined at 40 mg/kg dosage concentration; number of survivors given as 0/10; format: functional; how it was run: as §4
# [31] = test system: Mus musculus; assay: In vivo antitumor activity was evaluated on L1210 leukemia model and number of survivors (animals) was determined at 50 mg/kg dosage concentration; number of survivors given as 0/10; format: functional; how it was run: as §4
# [32] = test system: Mus musculus; assay: In vivo antitumor activity was evaluated on L1210 leukemia model and number of survivors (animals) was determined at 5 mg/kg dosage concentration; number of survivors given as 0/10; format: functional; how it was run: as §4
# [33] = test system: Mus musculus; assay: In vivo antitumor activity was evaluated on L1210 leukemia model and weight change in tumors was determined at 50 mg/kg dosage concentration; format: functional
# [34] = test system: Mus musculus; assay: In vivo antitumor activity was evaluated on L1210 leukemia model and weight change in tumors was determined at 5 mg/kg dosage concentration; format: functional
# [35] = test system: Mus musculus; assay: In vivo antitumor activity was evaluated on L1210 leukemia model and weight change in tumors was determined at 40 mg/kg dosage concentration; format: functional
# [36] = test system: Mus musculus; assay: In vivo antitumor activity was evaluated on L1210 leukemia model and median survival day was determined at 1.25 mg/kg dosage concentration; format: functional; how it was run: as §4
# [37] = test system: Mus musculus; assay: In vivo antitumor activity was evaluated on L1210 leukemia model and median survival day was determined at 10 mg/kg dosage concentration; format: functional; how it was run: as §4
# [38] = test system: Mus musculus; assay: In vivo antitumor activity was evaluated on L1210 leukemia model and median survival day was determined at 2.5 mg/kg dosage concentration.; format: functional; how it was run: as §4
# [39] = test system: Mus musculus; assay: In vivo antitumor activity was evaluated on L1210 leukemia model and median survival day was determined at 40 mg/kg dosage concentration; format: functional; how it was run: as §4
# [40] = test system: Mus musculus; assay: In vivo antitumor activity was evaluated on L1210 leukemia model and median survival day was determined at 50 mg/kg dosage concentration; format: functional; how it was run: as §4
# [41] = test system: Mus musculus; assay: In vivo antitumor activity was evaluated on L1210 leukemia model and weight change in tumors was determined at 1.25 mg/kg dosage concentration; format: functional
# [42] = test system: Mus musculus; assay: In vivo antitumor activity was evaluated on L1210 leukemia model and weight change in tumors was determined at 10 mg/kg dosage concentration; format: functional
# [43] = test system: Mus musculus; assay: In vivo antitumor activity was evaluated on L1210 leukemia model and weight change in tumors was determined at 2.5 mg/kg dosage concentration.; format: functional
# [44] = test system: Mus musculus; assay: In vivo antitumor activity was evaluated on L1210 leukemia model and median survival day was determined at 5 mg/kg dosage concentration; format: functional; how it was run: as §4
structure (smiles),measurement,setting,value
Cc1cnc(NCCCN(C)C)c2c3cnccc3n(C)c12,K aff,[1],40000 M⁻¹
same,T/C,[2],150
same,T/C,[3],167
same,T/C,[4],173
same,T/C,[5],136
CCNCCCNc1[nH]cc(C)c2nc3ccncc3c1-2,K aff,[1],25000 M⁻¹
same,IC50,[6],17.4 µM
same,T/C,[7],Toxic
same,T/C,[8],inactive
O=c1[nH]cc(F)c(=O)[nH]1 [FLUOROURACIL],T/C,[9],196%
same,Survivors,[10],0
same,Survivors,[11],10
same,Median survival day,[12],18
same,Weight changes,[13],0.1 g
CCN(CC)CCCCNc1[nH]cc(C)c2nc3ccncc3c1-2,K aff,[1],30000 M⁻¹
same,IC50,[6],12 µM
same,T/C,[14],Toxic
same,T/C,[15],inactive
CCN(CC)CCCNc1ncc(C)c2c1c1cnccc1n2CC,K aff,[1],17000 M⁻¹
same,CC50 at 48 h,[16],1.4 µM
same,T/C,[17],Toxic
same,T/C,[18],inactive
Cc1c[nH]c(NCCCN(C)C)c2c3cnccc3nc1-2,K aff,[1],20000 M⁻¹
same,IC50,[6],0.16 µM
same,T/C,[2],156
same,T/C,[3],186
same,T/C,[4],184
same,T/C,[19],181
same,T/C,[20],127.5%
same,T/C,[21],177%
same,T/C,[22],140%
same,T/C,[9],169.5%
same,T/C,[23],100%
same,T/C,[24],89%
same,T/C,[25],152%
same,Survivors,[10],1
same,Survivors,[26],0
same,Survivors,[27],3
same,Survivors,[28],0
same,Survivors,[29],0
same,Survivors,[30],0
same,Survivors,[31],0
same,Survivors,[32],0
same,Weight changes,[33],-2.4 g
same,Weight changes,[34],0.3 g
same,Weight changes,[35],-1.1 g
same,Median survival day,[36],11.75
same,Median survival day,[37],16.25
same,Median survival day,[38],12.9
same,Median survival day,[12],15.6
same,Median survival day,[39],9.25
same,Median survival day,[40],8.2
same,Weight changes,[41],0.3 g
same,Weight changes,[42],0.5 g
same,Weight changes,[43],0.3 g
same,Weight changes,[13],-1.7 g
same,Median survival day,[44],14
